Results collected from several papers.
Lines come from different studies, so protocols differ.

SMILES	cell line	assay	conditions	endpoint	result
O=C(NO)c1ccc(CNc2nc3cccc(-c4ccc5c(c4)OCO5)n3n2)cc1	NCI-H226	cell growth or viability, SRB		GI50	0.58 µM
O=C(O)c1ccc2c(c1)nc(Nc1cccc(Cl)c1)c1ccncc12	NCI-H226	cell growth or viability, crystal violet	48 h	IC50	5.8 µM
C=C(F)C(=O)N1CCN(c2nc(OC[C@@H]3CCCN3C)nc3c2CCN(c2cccc4cccc(Cl)c24)C3)C[C@@H]1CC#N	SNU1	cell growth or viability, ATP luminescence	3D culture	IC50	> 1 µM
O=C(O)c1ccccc1Nc1cccc(C(F)(F)F)c1	NCI-H226	cell growth or viability, CCK-8	72 h	GI50	> 40 µM
C=CC(=O)NC1CCN(c2ncc3ncnc(Nc4ccc(Oc5ccc6c(c5)ncn6C)c(C)c4)c3n2)CC1	ABC-1	cell growth or viability		EC50	0.964 µM
C=CC(=O)c1cccnc1Nc1cc(C(F)(F)F)ccc1OC	NCI-H226	cell growth or viability, CCK-8	72 h	GI50	16.2 µM
CN(C)C(=O)c1cc2cnc(Nc3ccc(N4CCNCC4)cn3)nc2n1C1CCCC1	human Neutrophil	superoxide release, inhibitor		IC50	0.83 µM
C=CC(=O)c1cccnc1Nc1cccc(C(F)(F)F)c1	NCI-H226	cell growth or viability, CCK-8	72 h	GI50	29.1 µM
CC(C)c1ccccc1[C@@H]1CCCN1C1CC2(CCN(c3ccc(C(=O)NS(=O)(=O)c4ccc(NC[C@H]5CC[C@](C)(O)CC5)c([N+](=O)[O-])c4)c(Oc4cnc5[nH]ccc5c4)c3)CC2)C1	SU-DHL-8	cell growth or viability, ATP luminescence	48 h	IC50	4.45 µM
